Tested on: U2OS
Test: Multiplex assay against U2OS
Type: toxicity, cell-based
Conditions: human
Summary of the method: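 Values for tubulin, mitochondrial-mass and membrane-permeability phenotypes are per cents of cells with healthy nuclei. These cells were identified by CellPathfinder machine-learning gating of live cells that had been stained at seeding with Hoechst33342, BioTracker Green Microtubule Cytoskeleton Dye, MitoTracker Red and Annexin V Alexa Fluor 680 and imaged on a CQ1 microscope at 37°C and 5% CO2 after compound addition. The gating first set Hoechst high-intensity objects apart from normal cells, then split normal cells into healthy, pyknosed or fragmented nuclei, and pyknosed cells into mitotic or apoptotic.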

[1] = 12 h, 1 µM, compound concentration 1 uM, replicate 1
[2] = 12 h, 1 µM, compound concentration 1 uM, replicate 2
[3] = 12 h, 10 µM, compound concentration 10 uM, replicate 1
[4] = 12 h, 10 µM, compound concentration 10 uM, replicate 2
[5] = 24 h, 1 µM, compound concentration 1 uM, replicate 1
[6] = 24 h, 1 µM, compound concentration 1 uM, replicate 2
[7] = 24 h, 10 µM, compound concentration 10 uM, replicate 1
[8] = 24 h, 10 µM, compound concentration 10 uM, replicate 2
[9] = 48 h, 1 µM, compound concentration 1 uM, replicate 1
[10] = 48 h, 1 µM, compound concentration 1 uM, replicate 2
[11] = 48 h, 10 µM, compound concentration 10 uM, replicate 1
[12] = 48 h, 10 µM, compound concentration 10 uM, replicate 2

CN1CCN2c3ncccc3Cc3ccccc3C2C1 (stereo not drawn) [MIRTAZAPINE]
Population Apoptotic (%) [1]: 82%
Population Fragmented Nuclei (%) [1]: 21%
Population Healthy Nuclei (%) [1]: 67%
Population Hoechst High Intensity Objects (%) [1]: 1%
Population Membrane Permeable-Phenotype (%) [1]: 3%
Population Mitochondria Different-Phenotype (%) [1]: 1%
Population Mitotic Cells (%) [1]: 17%
Population Normal (%) [1]: 99%
Population Pyknosed Nuclei (%) [1]: 11%
Population Tubulin-Different-Phenotype (%) [1]: 2%
Total Cell Count [1]: 301
Population Apoptotic (%) [2]: 100%
Population Healthy Nuclei (%) [2]: 72%
Population Membrane Permeable-Phenotype (%) [2]: 5%
Population Mitochondria Different-Phenotype (%) [2]: 6%
Population Mitotic Cells (%) [2]: 0%
Population Normal (%) [2]: 98%
Population Pyknosed Nuclei (%) [2]: 6%
Population Tubulin-Different-Phenotype (%) [2]: 3%
Total Cell Count [2]: 81
Population Apoptotic (%) [3]: 73%
Population Fragmented Nuclei (%) [3]: 19%
Population Healthy Nuclei (%) [3]: 71%
Population Hoechst High Intensity Objects (%) [3]: 3%
Population Membrane Permeable-Phenotype (%) [3]: 6%
Population Mitochondria Different-Phenotype (%) [3]: 5%
Population Mitotic Cells (%) [3]: 26%
Population Normal (%) [3]: 96%
Population Pyknosed Nuclei (%) [3]: 8%
Population Tubulin-Different-Phenotype (%) [3]: 6%
Total Cell Count [3]: 266
Population Apoptotic (%) [4]: 66%
Population Fragmented Nuclei (%) [4]: 13%
Population Healthy Nuclei (%) [4]: 82%
Population Membrane Permeable-Phenotype (%) [4]: 3%
Population Mitochondria Different-Phenotype (%) [4]: 4%
Population Mitotic Cells (%) [4]: 33%
Population Pyknosed Nuclei (%) [4]: 3%
Population Tubulin-Different-Phenotype (%) [4]: 0%
Total Cell Count [4]: 83
Population Apoptotic (%) [5]: 85%
Population Fragmented Nuclei (%) [5]: 15%
Population Healthy Nuclei (%) [5]: 76%
Population Hoechst High Intensity Objects (%) [5]: 2%
Population Membrane Permeable-Phenotype (%) [5]: 5%
Population Mitochondria Different-Phenotype (%) [5]: 3%
Population Mitotic Cells (%) [5]: 14%
Population Normal (%) [5]: 97%
Population Pyknosed Nuclei (%) [5]: 8%
Population Tubulin-Different-Phenotype (%) [5]: 2%
Total Cell Count [5]: 340
Population Apoptotic (%) [6]: 100%
Population Fragmented Nuclei (%) [6]: 26%
Population Healthy Nuclei (%) [6]: 63%
Population Hoechst High Intensity Objects (%) [6]: 3%
Population Membrane Permeable-Phenotype (%) [6]: 3%
Population Mitotic Cells (%) [6]: 0%
Population Normal (%) [6]: 96%
Population Pyknosed Nuclei (%) [6]: 10%
Population Tubulin-Different-Phenotype (%) [6]: 4%
Total Cell Count [6]: 99
Population Apoptotic (%) [7]: 89%
Population Fragmented Nuclei (%) [7]: 18%
Population Healthy Nuclei (%) [7]: 71%
Population Hoechst High Intensity Objects (%) [7]: 2%
Population Membrane Permeable-Phenotype (%) [7]: 4%
Population Mitochondria Different-Phenotype (%) [7]: 2%
Population Mitotic Cells (%) [7]: 10%
Population Normal (%) [7]: 97%
Population Pyknosed Nuclei (%) [7]: 9%
Population Tubulin-Different-Phenotype (%) [7]: 0%
Total Cell Count [7]: 314
Population Apoptotic (%) [8]: 83%
Population Fragmented Nuclei (%) [8]: 9%
Population Healthy Nuclei (%) [8]: 85%
Population Hoechst High Intensity Objects (%) [8]: 0%
Population Membrane Permeable-Phenotype (%) [8]: 5%
Population Mitotic Cells (%) [8]: 16%
Population Normal (%) [8]: 99%
Population Pyknosed Nuclei (%) [8]: 5%
Population Tubulin-Different-Phenotype (%) [8]: 5%
Total Cell Count [8]: 108
Population Apoptotic (%) [9]: 83%
Population Fragmented Nuclei (%) [9]: 12%
Population Healthy Nuclei (%) [9]: 76%
Population Hoechst High Intensity Objects (%) [9]: 2%
Population Membrane Permeable-Phenotype (%) [9]: 4%
Population Mitochondria Different-Phenotype (%) [9]: 2%
Population Mitotic Cells (%) [9]: 16%
Population Normal (%) [9]: 97%
Population Pyknosed Nuclei (%) [9]: 10%
Population Tubulin-Different-Phenotype (%) [9]: 3%
Total Cell Count [9]: 479
Population Apoptotic (%) [10]: 92%
Population Fragmented Nuclei (%) [10]: 20%
Population Healthy Nuclei (%) [10]: 68%
Population Hoechst High Intensity Objects (%) [10]: 4%
Population Membrane Permeable-Phenotype (%) [10]: 8%
Population Mitochondria Different-Phenotype (%) [10]: 4%
Population Mitotic Cells (%) [10]: 7%
Population Normal (%) [10]: 95%
Population Pyknosed Nuclei (%) [10]: 11%
Population Tubulin-Different-Phenotype (%) [10]: 1%
Total Cell Count [10]: 132
Population Apoptotic (%) [11]: 95%
Population Fragmented Nuclei (%) [11]: 15%
Population Healthy Nuclei (%) [11]: 75%
Population Hoechst High Intensity Objects (%) [11]: 2%
Population Membrane Permeable-Phenotype (%) [11]: 7%
Population Mitochondria Different-Phenotype (%) [11]: 4%
Population Mitotic Cells (%) [11]: 5%
Population Normal (%) [11]: 97%
Population Pyknosed Nuclei (%) [11]: 9%
Population Tubulin-Different-Phenotype (%) [11]: 5%
Total Cell Count [11]: 435
Population Apoptotic (%) [12]: 100%
Population Fragmented Nuclei (%) [12]: 12%
Population Healthy Nuclei (%) [12]: 78%
Population Membrane Permeable-Phenotype (%) [12]: 3%
Population Mitochondria Different-Phenotype (%) [12]: 3%
Population Mitotic Cells (%) [12]: 0%
Population Tubulin-Different-Phenotype (%) [12]: 3%
Total Cell Count [12]: 170

Reference: ChEMBL document CHEMBL5058577, “EUbOPEN Chemogenomics Library 2 (Multiplex)” (2022)
